Assay [1] has as its system A-375. Put plainly: Induction of cell cycle arrest in human A375 cells assessed as increase in accumulation at subG1 phase at 10 uM after 16 hrs by propidium iodide staining based flow cytometric method. Format: functional. The essentials: (§1)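 Seeded at 3×10^5 cells/well for 24 h at 37°C, then exposed to 10 µM inhibitor or 0.5% (v/v) DMSO for 8 or 16 h. Trypsin-harvested, fixed in cold 70% ethanol at -20°C for 1 h, stained 30 min at 4°C with 50 µg/mL PI in non-lysis solution. Phase distribution (sub-G1, G0/G1, S, G2/M) read by FACScan; triplicate experiments, mean ± SE.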

In assay [2] the test system is A-375. Briefly: Induction of cell cycle arrest in human A375 cells assessed as increase in accumulation at G2/M phase at 10 uM after 16 hrs by propidium iodide staining based flow cytometric method. It counts as functional. The method, boiled down: as §1
Assay [3] relates to A2058. Briefly: Induction of cell cycle arrest in human A2058 cells assessed as increase in accumulation at subG1 phase at 10 uM after 16 hrs by propidium iodide staining based flow cytometric method. It counts as functional. The method, boiled down: as §1
The subject of assay [4] is A2058. Put plainly: Induction of cell cycle arrest in human A2058 cells assessed as increase in accumulation at G2/M phase at 10 uM after 16 hrs by propidium iodide staining based flow cytometric method. It counts as functional. The essentials:
as §1

Assay [5] relates to A2058. Put plainly: Induction of cell cycle arrest in human A2058 cells assessed as decrease in accumulation at G0/G1 phase at 10 uM after 16 hrs by propidium iodide staining based flow cytometric method. It counts as functional. The method, boiled down: as §1
Assay [6] deals with A-375. Put plainly: Induction of cell cycle arrest in human A375 cells assessed as increase in accumulation at G2/M phase at 10 uM after 8 hrs by propidium iodide staining based flow cytometric method. Format: functional. The method, boiled down:
as §1

For assay [7], the system named is A-375. Put plainly: Induction of cell cycle arrest in human A375 cells assessed as decrease in accumulation at G0/G1 phase at 10 uM after 8 hrs by propidium iodide staining based flow cytometric method. Format: functional. The method, boiled down:
as §1

Assay [8] deals with A2058. Briefly: Induction of cell cycle arrest in human A2058 cells assessed as increase in accumulation at G2/M phase at 10 uM after 8 hrs by propidium iodide staining based flow cytometric method. Format: functional. The method, boiled down:
as §1

The test system of assay [9] is A-375. Put plainly: Inhibition of colony formation in human A375 cells at 0.625 to 10 uM after 10 days by crystal violet staining based assay. It counts as functional, cell-based. The essentials:
(§2)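 Seeded in duplicate at 4×10^2 cells/well; after 2–3 days treated with 0.5% (v/v) DMSO or 0.625–10 µM inhibitor for 10 days at 37°C. Stained 1 h with 1% crystal violet in 50% ethanol; colonies of ≥50 cells counted, expressed as percentage, mean ± SE of at least three experiments.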

The subject of assay [10] is A2058. Briefly: Inhibition of colony formation in human A2058 cells at 0.625 to 10 uM after 10 days by crystal violet staining based assay. Format: functional, cell-based. The essentials: as §2
The subject of assay [11] is A2058. Put plainly: Cytotoxicity against human A2058 cells at 2.5 uM after 72 hrs by MTT assay. Format: functional, cell-based. The method, boiled down:
(§3)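 Cells seeded at 4×10^4/well, treated 24 h after plating with inhibitor or 0.5% (v/v) DMSO vehicle for 24, 48 or 72 h. MTT added, 3 h at 37°C under 5% CO2, formazan solubilised, absorbance at 570 nm. Viability in arbitrary units, mean ± SE of at least three independent experiments versus control. Cells grown in DMEM/10% FBS at 37°C, 5% CO2; BJ-5ta cultured in 4:1 DMEM/Medium 199 with hygromycin B.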

Assay [12] has as its system A2058. Put plainly: Cytotoxicity against human A2058 cells at 50 uM after 48 hrs by MTT assay. It counts as functional, cell-based. The method, boiled down:
as §3

Assay [13] addresses T1, M-phase inducer phosphatase 2 (Homo sapiens) (UniProt P30305).
T1 sequence (whole entry): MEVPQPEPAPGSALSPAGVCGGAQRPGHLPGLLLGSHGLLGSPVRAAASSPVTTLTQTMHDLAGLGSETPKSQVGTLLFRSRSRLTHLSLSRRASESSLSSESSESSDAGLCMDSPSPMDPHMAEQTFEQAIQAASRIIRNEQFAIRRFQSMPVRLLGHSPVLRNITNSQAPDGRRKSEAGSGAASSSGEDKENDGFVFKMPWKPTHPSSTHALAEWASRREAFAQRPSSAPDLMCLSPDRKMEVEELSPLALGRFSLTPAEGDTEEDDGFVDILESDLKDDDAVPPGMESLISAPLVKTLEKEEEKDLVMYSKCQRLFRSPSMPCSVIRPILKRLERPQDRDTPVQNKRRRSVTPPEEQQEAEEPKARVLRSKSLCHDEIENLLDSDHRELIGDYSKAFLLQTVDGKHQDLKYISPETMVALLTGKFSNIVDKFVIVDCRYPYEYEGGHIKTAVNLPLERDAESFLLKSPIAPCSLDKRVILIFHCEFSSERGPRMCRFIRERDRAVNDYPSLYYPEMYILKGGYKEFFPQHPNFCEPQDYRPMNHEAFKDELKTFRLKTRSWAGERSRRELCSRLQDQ
Put plainly: Inhibition of N-terminal His6-tagged human CDC25B (377 to 550 residues) expressed in Escherichia coli BL21(DE3) cells at 10 uM by spectrofluorimetric analysis.

The target of assay [14] is T2, M-phase inducer phosphatase 3 (Homo sapiens, UniProt P30307).
T2 sequence (P30307 whole entry): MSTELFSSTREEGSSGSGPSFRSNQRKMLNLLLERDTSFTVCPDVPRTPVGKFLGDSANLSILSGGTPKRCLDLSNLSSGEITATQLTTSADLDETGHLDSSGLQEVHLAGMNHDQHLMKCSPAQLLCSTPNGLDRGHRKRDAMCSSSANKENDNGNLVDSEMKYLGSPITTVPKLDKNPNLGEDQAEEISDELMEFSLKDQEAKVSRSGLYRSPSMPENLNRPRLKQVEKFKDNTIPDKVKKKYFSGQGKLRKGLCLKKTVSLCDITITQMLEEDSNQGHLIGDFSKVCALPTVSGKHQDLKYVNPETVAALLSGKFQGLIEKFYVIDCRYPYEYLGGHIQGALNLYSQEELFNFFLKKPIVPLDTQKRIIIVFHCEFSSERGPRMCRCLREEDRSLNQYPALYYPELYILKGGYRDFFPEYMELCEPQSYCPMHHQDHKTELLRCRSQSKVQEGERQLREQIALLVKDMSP
Put plainly: Inhibition of N-terminal His6-tagged human CDC25C (280 to 454 residues) expressed in Escherichia coli BL21(DE3) cells using OMFP as substrate by double reciprocal Lineweaver-Burk plot analysis. The essentials: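 Recombinant CDC25 form (15–25 nM) in 20 mM Tris-HCl pH 7.8, 0.5 mM TCEP, 1% (v/v) DMSO, with or without inhibitor. Reaction started with 0.5–25 µM OMFP; O-methylfluorescein formation followed continuously at 30°C (ex 485/em 530 nm). Initial rates (AU/min) analysed in Lineweaver-Burk plots for Vmax, KM and mechanism; Ki averaged from at least three independent experiments, only roughly estimated for mixed inhibition.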

The target of assay [15] is T1, M-phase inducer phosphatase 2 (Homo sapiens). Briefly: Inhibition of CDC25B in human A2058 cells assessed as increase in phosphorylated cdk1 level at 10 uM after 8 hrs by Western blot analysis. Format: cell-based. The method, boiled down: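 After 24 h at 3×10^5 cells, 8 h treatment with 10 µM inhibitor or 0.5% DMSO. Lysis in ice-cold modified RIPA with Na3VO4, NaF and protease inhibitors; Bradford-normalised equal protein on 12% SDS-PAGE. Rabbit polyclonal anti-p-Cdk1 overnight at 4°C, HRP secondary, ECL detection; β-actin loading control.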

Calls of active or inactive are those of the source. No cut-off for these calls is given here.

Drawing on ChEMBL document CHEMBL4311947, “Discovery of Novel Naphthylphenylketone and Naphthylphenylamine Derivatives as Cell Division Cycle 25B (CDC25B) Phosphatase Inhibitors: Design, Synthesis, Inhibition Mechanism, and in Vitro Efficacy against Melanoma Cell Lines” (J Med Chem, 2019), this text covers Activity, inhibition and Ki for one molecule.

Take `CCOC(=O)c1cccc(Nc2cc(OC)cc3ccccc23)c1`: the result with A-375 [1], in the assay on A2058 [4], with A2058 [5], in the assay on A-375 [6], in the assay on A-375 [7] and in the assay with A2058 [8] was Active. For the same molecule, the outcome in the assay on A2058 [11] and in the assay on A2058 [12] was Active. Also, the outcome in the assay on A-375 [2] and with A2058 [3] was inactive. Besides, the inhibition entry (in the assay with A-375 [9]; in the assay with A2058 [10]; in [15]) was “Active” throughout. Besides, the inhibition entry in assay [13] was “inactive”. This molecule also showed a Ki in [14] of 1.9 µM.
